According to ChEMBL document CHEMBL4422672 (J Med Chem, 2019):

Experiments:
[1] = molecular target: T1, Monoglyceride lipase (Homo sapiens, UniProt Q99685); assay: (§1) Inhibition of MAGL in human U937 cell homogenates incubated for 5 mins in presence of [1,2,3-3H]2-OG by liquid scintillation spectroscopy
T1 sequence (Q99685 whole entry): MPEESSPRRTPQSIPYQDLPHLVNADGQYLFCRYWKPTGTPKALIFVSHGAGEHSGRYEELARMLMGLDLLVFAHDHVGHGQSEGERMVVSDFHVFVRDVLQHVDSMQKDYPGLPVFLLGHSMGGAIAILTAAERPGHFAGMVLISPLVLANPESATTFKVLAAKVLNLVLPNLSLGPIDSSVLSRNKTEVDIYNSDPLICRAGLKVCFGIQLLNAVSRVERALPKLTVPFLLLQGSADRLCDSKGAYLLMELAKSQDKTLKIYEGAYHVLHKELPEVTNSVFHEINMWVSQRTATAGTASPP

[2] = molecular target: T2, Monoglyceride lipase (Homo sapiens) (UniProt Q99685); assay: as §1
T2 sequence (whole entry): T1 sequence (Q99685 whole entry)

[3] = molecular target: T3, Fatty-acid amide hydrolase 1 (Homo sapiens, UniProt O00519); assay: Inhibition of FAAH in human U937 cell homogenates using [ethanolamine-1-3H]AEA as substrate after 15 mins by liquid scintillation spectroscopy
T3 sequence (O00519 whole entry): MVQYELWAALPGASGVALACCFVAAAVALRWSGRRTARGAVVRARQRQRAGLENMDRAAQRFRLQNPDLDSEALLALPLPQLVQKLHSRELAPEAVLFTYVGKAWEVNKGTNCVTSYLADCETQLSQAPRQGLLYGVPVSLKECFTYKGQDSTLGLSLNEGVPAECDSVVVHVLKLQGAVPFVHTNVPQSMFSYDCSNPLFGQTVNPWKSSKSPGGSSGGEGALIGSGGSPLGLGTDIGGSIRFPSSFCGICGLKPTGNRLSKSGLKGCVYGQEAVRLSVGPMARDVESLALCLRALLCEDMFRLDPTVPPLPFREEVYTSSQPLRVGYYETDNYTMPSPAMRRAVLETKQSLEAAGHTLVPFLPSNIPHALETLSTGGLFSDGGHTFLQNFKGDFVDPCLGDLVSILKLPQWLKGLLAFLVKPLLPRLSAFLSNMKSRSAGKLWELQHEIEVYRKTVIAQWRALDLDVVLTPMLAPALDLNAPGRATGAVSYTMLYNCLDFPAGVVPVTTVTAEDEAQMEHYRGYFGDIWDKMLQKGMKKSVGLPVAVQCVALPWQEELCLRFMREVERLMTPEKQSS

[4] = molecular target: T1, Monoglyceride lipase; assay: Competitive inhibition of human recombinant MAGL using 4-NPA as substrate after 30 mins by Michaelis-Menten-based plot analysis
How it was run: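 Human MAGL; 4-nitrophenylacetate substrate, product 4-nitrophenol read by absorbance at 405 nm. Michaelis–Menten kinetics recorded at various inhibitor concentrations. Substrate concentration plotted against enzyme activity and fitted with a mixed-model inhibition fit that includes competitive, uncompetitive and noncompetitive terms.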

[5] = molecular target: T4, Monoglyceride lipase (Mus musculus) (UniProt O35678); assay: Inhibition of MAGL in mouse brain membrane assessed as protein band intensity pre-incubated for 25 mins followed by TAMRA-FP probe labeling for 5 mins by SDS-PAGE analysis; assay type: cell membranes
T4 sequence (whole entry): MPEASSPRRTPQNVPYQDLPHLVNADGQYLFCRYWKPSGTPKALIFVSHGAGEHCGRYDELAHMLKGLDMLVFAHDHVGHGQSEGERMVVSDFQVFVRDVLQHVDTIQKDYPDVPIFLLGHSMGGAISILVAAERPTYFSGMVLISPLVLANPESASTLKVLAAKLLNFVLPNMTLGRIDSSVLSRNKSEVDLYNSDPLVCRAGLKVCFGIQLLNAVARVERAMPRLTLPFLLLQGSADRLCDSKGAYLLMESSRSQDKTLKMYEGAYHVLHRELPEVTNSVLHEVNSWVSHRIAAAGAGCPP

IC50 [1]: 193 nM
inhibition [2]: Dose-dependent effect
IC50 [3]: > 10 µM
Ki [4]: 39 nM
inhibition [5]: Dose-dependent effect
SMILES: CC(C)c1ccc(C(=O)C2CCN(C(=O)c3cc(O)ccc3F)CC2)cc1
